Test results from ChEMBL document CHEMBL4622914, “Development of a bioavailable boron-containing PI-103 Bioisostere, PI-103BE” (Bioorg Med Chem Lett, 2020).

Key:
HeLa = assay: Antiproliferative activity against human HeLa cells assessed as reduction in cell viability incubated for 4 days by coulter counter method; assay type: functional, cell-based
Summary of the method: (§1)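 Cancer cells were seeded at 50,000 per well in DMEM with 5% FBS. They were exposed to six compound doses for 4 days, with DMSO as vehicle control and a reference inhibitor as positive control. Cells were counted by Coulter counter. Survival ratio is treated cell number over vehicle cell number. IC50 was taken from dose–response curves. Triplicate experiments.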

[1] = Stability of compound in cell culture medium assessed as compound hydrolysis measured after 24 hrs; assay type: physicochemical
[2] = Stability of compound in cell culture medium assessed as compound hydrolysis measured after 1 hr; assay type: physicochemical
MDA-MB-231 = assay: Antiproliferative activity against human MDA-MB-231 cells assessed as reduction in cell viability incubated for 4 days by coulter counter method; assay type: functional, cell-based; summary of the method: as §1
CWR22R = assay: Antiproliferative activity against human 22Rv1 cells assessed as reduction in cell viability incubated for 4 days by coulter counter method; assay type: functional, cell-based; summary of the method: as §1
[3] = Stability of compound in cell culture medium assessed as compound hydrolysis measured after 0.5 hrs; assay type: physicochemical
A549 = assay: Antiproliferative activity against human A549 cells assessed as reduction in cell viability incubated for 4 days by coulter counter method; assay type: functional, cell-based; summary of the method: as §1
[4] = Stability of compound in cell culture medium assessed as compound hydrolysis measured after 8 hrs; assay type: physicochemical
[5] = Stability of compound in cell culture medium assessed as compound hydrolysis measured after 3 hrs; assay type: physicochemical

Drug degradation [1]: 3.53 µM
Drug degradation [2]: 3.08 µM
Drug degradation [3]: 2.39 µM
Drug degradation [4]: 3.55 µM
Drug degradation [5]: 3.52 µM
SMILES: OB(O)c1cccc(-c2nc(N3CCOCC3)c3oc4ncccc4c3n2)c1
Activity (HeLa): Dose-dependent effect
Activity (MDA-MB-231): Dose-dependent effect
Activity (CWR22R): Dose-dependent effect
Activity (A549): Dose-dependent effect
